# Entries after “also recorded” stand apart in the source; their conditions may differ.
# Experiments:
# DnaK [1] = details: from biochemical assays of this paper
# W102 of DnaK = test: Tryptophan fluorescence assay; format: biochemical, Escherichia coli; details: for W102 fluorescence of D148 mutants (in words): ATP and ADP, compared with wild-type levels; for wavelength of maximal W102 fluorescence: 1 μM DnaK, buffer A pH 7.5, ~25°C, excitation 290 nm
# In short: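 Protein: full-length DnaK with C-terminal His6, expressed in BB205 and purified by HisTrap then HiTrap Q. Protein (1 μM final) preincubated 2 min with 2 mM ATP or ADP in buffer A (25 mM Hepes-KOH pH 7.5, 100 mM KCl, 10 mM Mg(OAc)2). Emission 300–400 nm recorded at ~25°C. Spectra normalised to ADP peak = 1.0. ATP-versus-ADP peak-wavelength shift compared.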
# [2] = test system: dnaK deletion strain BB205 E. coli cells; test: Cell viability tests; format: cell-based, Escherichia coli; details: growth on LB agar at elevated temperature (37°C to 40°C), 20 μM IPTG
# In short: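 DnaK-dependence test: pBB46 plasmids (ampR) carrying mutant dnaK transformed into BB205 (camR kanR). Fresh overnight culture from each fresh transformation, serially diluted, spotted on LB with 50 μg/ml ampicillin, 25 μg/ml kanamycin, 25 μg/ml chloramphenicol, 20 μM IPTG. Grown overnight at 37°C to 40°C, with control plates at 30°C. Viability scored from growth.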
# DnaK [3] = details: for rate of ATP hydrolysis, basal: buffer A pH 7.5, single-turnover; for kcat (ATP hydrolysis): single-turnover, constitutively stimulated state (k′ = kcat); for ATP hydrolysis (in words): intrinsic / low peptide concentration, compared with WT
# [4] = test system: yeast Ssa1 and E. coli DnaK; details: heat shock; ref Liu & Hendrickson, 2007; cited from earlier work
# DnaK [5] = details: from d with KD^0S 1.73 μM; 20°C
substance,measurement,setting,value
D148I,allosteric state phenotype (in words),DnaK [1],exclusive stabilization of the restraining R-state alternative
same,W102 fluorescence of D148 mutants (in words),W102 of DnaK,quenched and blue-shifted to beyond wild-type levels
same,chaperone activity / cell viability (in words),[2],destroy chaperone activity
N170D,"rate of ATP hydrolysis, basal","DnaK [3]; basal, 20°C",0.37 min⁻¹
same,enhancement of basal ATP hydrolysis over WT,"DnaK [3]; basal, 20°C, versus WT",31 fold
same,phenotype of mutants (in words),[4],profoundly defective
I483D,KeqS = [R] / [S],DnaK [5],0
same,kcat (ATP hydrolysis),DnaK [3]; 20°C,0.00452 ± 0.000183 s⁻¹
same,ATP hydrolysis (in words),DnaK [3],constitutively high ATPase activities
same,phenotype of mutants (in words),[4],profoundly defective
same,chaperone activity / cell viability (in words),[2],negligible chaperone activity; also recorded: destroy chaperone activity
I160D,ATP hydrolysis (in words),DnaK [3],constitutively high ATPase activities
same,phenotype of mutants (in words),[4],profoundly defective
WT∷NR: DnaK (residues 1–609) fused through a flexible linker to the NRLLLTG heptapeptide,KeqS = [R] / [S],DnaK [5],0
same,kcat (ATP hydrolysis),DnaK [3]; 20°C,0.00455 ± 0.00013 s⁻¹
D148V,W102 fluorescence of D148 mutants (in words),W102 of DnaK,quenched and blue-shifted to beyond wild-type levels
WT DnaK: full-length wild-type E. coli Hsp70 DnaK,"rate of ATP hydrolysis, basal","DnaK [3]; basal, 20°C",0.012 min⁻¹
same,wavelength of maximal W102 fluorescence,W102 of DnaK; 2 mM ADP,342 nm
same,wavelength of maximal W102 fluorescence,W102 of DnaK; 2 mM ATP,335 nm
same,W102 fluorescence change (in words),W102 of DnaK; ATP as compared with ADP,quenched and blue shifted
V389D,phenotype of mutants (in words),[4],profoundly defective

# Reference: publication PMC8500941 (Molecular cell, 2021)
